Results from ChEMBL document CHEMBL1153747, “Synthesis and inhibitory activity against human monoamine oxidase of N1-thiocarbamoyl-3,5-di(hetero)aryl-4,5-dihydro-(1H)-pyrazole derivatives” (Eur J Med Chem, 2010).

Assays:
[1] = biological target: T1, Amine oxidase [flavin-containing] B (Homo sapiens, UniProt P27338)
T1 sequence (P27338 whole entry): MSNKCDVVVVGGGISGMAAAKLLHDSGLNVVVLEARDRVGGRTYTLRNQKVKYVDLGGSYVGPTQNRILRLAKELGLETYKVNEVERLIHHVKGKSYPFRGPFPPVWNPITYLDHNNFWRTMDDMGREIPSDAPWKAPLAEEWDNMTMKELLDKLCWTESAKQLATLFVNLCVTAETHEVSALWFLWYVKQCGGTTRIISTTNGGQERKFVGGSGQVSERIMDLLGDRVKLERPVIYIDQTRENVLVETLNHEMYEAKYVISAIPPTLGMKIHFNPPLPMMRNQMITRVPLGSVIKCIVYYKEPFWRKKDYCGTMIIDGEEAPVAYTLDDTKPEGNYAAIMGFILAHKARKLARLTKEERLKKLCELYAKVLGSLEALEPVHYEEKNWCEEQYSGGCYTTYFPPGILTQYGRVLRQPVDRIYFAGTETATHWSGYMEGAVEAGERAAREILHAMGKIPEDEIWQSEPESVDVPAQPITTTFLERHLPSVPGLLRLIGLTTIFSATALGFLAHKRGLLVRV

[2] = species on record: Homo sapiens; experiment: Selectivity, ratio of IC50 for human recombinant MAOA to human recombinant MAOB
[3] = biological target: T2, Amine oxidase [flavin-containing] A (Homo sapiens, UniProt P21397); experiment: Inhibition of human recombinant MAOA
T2 sequence (P21397 whole entry): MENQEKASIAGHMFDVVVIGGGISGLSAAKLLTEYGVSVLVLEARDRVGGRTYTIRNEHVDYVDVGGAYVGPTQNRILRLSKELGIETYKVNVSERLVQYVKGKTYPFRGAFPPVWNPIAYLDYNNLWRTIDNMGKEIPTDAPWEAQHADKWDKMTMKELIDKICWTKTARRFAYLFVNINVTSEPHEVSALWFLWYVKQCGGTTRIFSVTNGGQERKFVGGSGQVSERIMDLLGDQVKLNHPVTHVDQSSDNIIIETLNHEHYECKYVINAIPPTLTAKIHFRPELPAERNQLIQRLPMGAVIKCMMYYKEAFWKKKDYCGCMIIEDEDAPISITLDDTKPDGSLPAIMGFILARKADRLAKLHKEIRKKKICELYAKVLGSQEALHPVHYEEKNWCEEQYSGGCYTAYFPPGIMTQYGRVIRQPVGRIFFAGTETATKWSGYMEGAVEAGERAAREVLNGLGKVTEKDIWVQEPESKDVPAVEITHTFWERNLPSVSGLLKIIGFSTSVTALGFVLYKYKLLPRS

[4] = biological target: T1, Amine oxidase [flavin-containing] B; experiment: Inhibition of human recombinant MAOB at 1 mM; details: 1000 µM
Method in brief: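 Recombinant hMAO-A or hMAO-B in microsomes from baculovirus-infected BTI-TN-5B1-4 insect cells, amounts set to oxidize 165 pmol p-tyramine/min in controls. Preincubated with test drug in 0.05 M sodium phosphate pH 7.4, 15 min, 37 °C. Reaction started with Amplex Red, 1 U/mL HRP and 1 mM p-tyramine (final). […] Selectivity = IC50(MAO-A)/IC50(MAO-B).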

SMILES | IC50 [1] [µM] | Ratio IC50 [2] | IC50 [3] [µM] | inhibition (INH) [4]
NC(=S)N1N=C(c2ccc[nH]2)CC1c1ccco1 (centres undefined) | 69.4 | > 1.4 | – | –
NC(=S)N1N=C(c2ccccc2)CC1c1ccccc1 (centres undefined) | 48.3 | > 2.1 | – | –

Other lines, results leading:

IC50 [1] [µM] | Ratio IC50 [2] | IC50 [3] [µM] | inhibition (INH) [4] | SMILES
54.5 | 1.2 | 65.8 | – | Cc1ccc(C2CC(c3ccco3)=NN2C(N)=S)cc1 (centres undefined)
33.3 | 2.1 | 70 | – | NC(=S)N1N=C(c2cccs2)CC1c1ccc[nH]1 (centres undefined)
– | – | – | Not Active | O=C(NCCN1CCOCC1)c1ccc(Cl)cc1 [MOCLOBEMIDE]
32.5 | 1.7 | 54.7 | – | NC(=S)N1N=C(c2ccccc2)CC1c1ccco1 (centres undefined)
